# Measured values published in ChEMBL document CHEMBL1152649, “Synthesis, cytotoxicity and human telomerase inhibition activities of a series of 1,2-heteroannelated anthraquinones and anthra[1,2-d]imidazole-6,11-dione homologues” (2009).
# The source made the active and inactive calls. The rule behind the calls is not given here.
# Assays:
# [1] = Antiproliferative activity against human Hs 578T cells assessed as cell growth at 10 uM; assay type: functional; settings: read-out: Activity
# Procedure, shortened: (§1)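 NCI 60 cell line panel, single-dose screen (10^-5 M) run by the developmental therapeutics program protocol. Results are given as growth percent of treated cells relative to untreated control cells for each line.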
# HOP-92 = assay: Antiproliferative activity against human HOP92 cells assessed as cell growth at 10 uM; assay type: functional; settings: read-out: Activity; procedure, shortened: as §1
# [2] = Cytotoxicity against human H1299 cells at 1 uM after 48 hrs by MTT assay; assay type: functional; settings: NCI-H1299, 48 h
# Procedure, shortened: (§2)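 H1299 non-small cell lung cancer cells were grown in RPMI 1640 with 10% FBS, penicillin and streptomycin at 37 °C under 5% CO2. About 2 × 10³ cells per well were seeded and left 24 h. Compounds were dissolved fresh in DMSO, diluted into complete medium and applied for 48 h. MTT was then added for 4 h at 37 °C, followed by lysis buffer (20% SDS, 50% DMF) for 16 h, and absorbance was read at 550 nm.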
# TK-10 = assay: Antiproliferative activity against human TK10 cells assessed as cell growth at 10 uM; assay type: functional; settings: read-out: Activity
# Procedure, shortened: (§3)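 NCI 60 cell line panel, single dose (10^-5 M), run per the Developmental Therapeutics Program protocol (one dose mean graph). Each result is the growth percentage of treated cells relative to untreated control cells.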
# K562 = assay: Antiproliferative activity against human K562 cells assessed as cell growth at 10 uM; assay type: functional; settings: read-out: Activity; procedure, shortened: as §1
# MDA-MB-231 = assay: Antiproliferative activity against human MDA-MB-231 cells assessed as cell growth at 10 uM; assay type: functional; settings: read-out: Activity; procedure, shortened: as §1
# [3] = molecular target: Telomerase reverse transcriptase (Homo sapiens) (UniProt O14746); assay: Inhibition of TERT in human H1299 cells assessed as residual transcriptional activity at 100 uM after 24 hrs by SEAP reporter gene assay; values are per cent of control
# Chain of Telomerase reverse transcriptase (Homo sapiens) (O14746 whole entry): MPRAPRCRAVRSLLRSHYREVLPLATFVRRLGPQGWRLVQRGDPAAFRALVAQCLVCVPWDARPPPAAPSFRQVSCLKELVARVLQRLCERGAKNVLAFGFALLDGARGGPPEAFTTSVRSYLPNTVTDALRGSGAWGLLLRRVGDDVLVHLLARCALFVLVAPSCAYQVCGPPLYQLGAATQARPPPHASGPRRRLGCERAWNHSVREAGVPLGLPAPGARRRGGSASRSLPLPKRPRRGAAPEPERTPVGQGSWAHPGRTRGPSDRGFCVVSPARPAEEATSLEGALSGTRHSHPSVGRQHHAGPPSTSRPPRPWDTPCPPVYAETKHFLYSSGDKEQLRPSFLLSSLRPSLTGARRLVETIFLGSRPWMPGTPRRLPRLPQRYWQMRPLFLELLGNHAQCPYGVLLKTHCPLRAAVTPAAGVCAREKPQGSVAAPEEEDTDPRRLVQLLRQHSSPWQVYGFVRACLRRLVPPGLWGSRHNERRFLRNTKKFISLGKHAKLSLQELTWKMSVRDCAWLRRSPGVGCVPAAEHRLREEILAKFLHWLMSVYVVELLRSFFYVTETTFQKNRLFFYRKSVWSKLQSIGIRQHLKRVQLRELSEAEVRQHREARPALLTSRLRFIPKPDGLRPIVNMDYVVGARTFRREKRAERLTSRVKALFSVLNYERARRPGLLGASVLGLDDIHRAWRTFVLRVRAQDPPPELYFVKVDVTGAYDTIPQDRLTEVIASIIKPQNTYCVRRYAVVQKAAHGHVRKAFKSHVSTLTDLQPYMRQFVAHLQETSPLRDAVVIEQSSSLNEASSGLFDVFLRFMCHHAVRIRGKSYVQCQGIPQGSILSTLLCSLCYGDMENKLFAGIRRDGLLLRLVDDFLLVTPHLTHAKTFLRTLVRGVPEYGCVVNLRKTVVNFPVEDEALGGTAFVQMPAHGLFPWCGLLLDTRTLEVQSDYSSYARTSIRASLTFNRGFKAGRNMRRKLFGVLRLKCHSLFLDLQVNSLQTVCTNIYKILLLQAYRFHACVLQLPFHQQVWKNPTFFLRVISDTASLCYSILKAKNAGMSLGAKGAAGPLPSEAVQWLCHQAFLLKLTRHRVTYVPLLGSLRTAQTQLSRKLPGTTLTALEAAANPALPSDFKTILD
# OVCAR-4 = assay: Antiproliferative activity against human OVCAR4 cells assessed as cell growth at 10 uM; assay type: functional; settings: read-out: Activity; procedure, shortened: as §1
# SK-MEL-28 = assay: Antiproliferative activity against human SK-MEL-28 cells assessed as cell growth at 10 uM; assay type: functional; settings: read-out: Activity; procedure, shortened: as §1
# SNB-75 = assay: Antiproliferative activity against human SNB75 cells assessed as cell growth at 10 uM; assay type: functional; settings: read-out: Activity; procedure, shortened: as §3
# EKVX = assay: Antiproliferative activity against human EKVX cells assessed as cell growth at 10 uM; assay type: functional; settings: read-out: Activity; procedure, shortened: as §1
# [4] = molecular target: Telomerase reverse transcriptase (Homo sapiens) (UniProt O14746); assay: Inhibition of TERT in human H1299 cells assessed as residual transcriptional activity at 1 uM after 24 hrs by SEAP reporter gene assay; values are per cent of control
# NCI/ADR-RES = assay: Antiproliferative activity against human NCI/ADR-RES cells assessed as cell growth at 10 uM; assay type: functional; settings: read-out: Activity; procedure, shortened: as §1
# MOLT-4 = assay: Antiproliferative activity against human MOLT4 cells assessed as cell growth at 10 uM; assay type: functional; settings: read-out: Activity; procedure, shortened: as §1
# COLO 205 = assay: Antiproliferative activity against human COLO205 cells assessed as cell growth at 10 uM; assay type: functional; settings: read-out: Activity; procedure, shortened: as §1
# HOP-62 = assay: Antiproliferative activity against human HOP62 cells assessed as cell growth at 10 uM; assay type: functional; settings: read-out: Activity; procedure, shortened: as §1
# M14 = assay: Antiproliferative activity against human M14 cells assessed as cell growth at 10 uM; assay type: functional; settings: read-out: Activity; procedure, shortened: as §1
# OVCAR-5 = assay: Antiproliferative activity against human OVCAR5 cells assessed as cell growth at 10 uM; assay type: functional; settings: read-out: Activity; procedure, shortened: as §1
# KM12 = assay: Antiproliferative activity against human KM12 cells assessed as cell growth at 10 uM; assay type: functional; settings: read-out: Activity; procedure, shortened: as §1
# HCT-15 = assay: Antiproliferative activity against human HCT15 cells assessed as cell growth at 10 uM; assay type: functional; settings: read-out: Activity; procedure, shortened: as §1
# [5] = molecular target: Telomerase reverse transcriptase (Homo sapiens) (UniProt O14746); assay: Inhibition of telomerase in human H1299 cells up to 100 uM by TRAP assay; assay type: cell-based
# Procedure, shortened: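 PCR-based telomeric repeat amplification protocol (TRAP). The telomerase source was total lysate of H1299 lung cancer cells, with protein measured against BSA standards. Controls were extract without inhibitor and RNase A-treated extract.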
# 786-0 = assay: Antiproliferative activity against human 786-0 cells assessed as cell growth at 10 uM; assay type: functional; settings: read-out: Activity; procedure, shortened: as §1
# UACC-62 = assay: Antiproliferative activity against human UACC62 cells assessed as cell growth at 10 uM; assay type: functional; settings: read-out: Activity; procedure, shortened: as §3
# OVCAR-3 = assay: Antiproliferative activity against human OVCAR-3 cells assessed as cell growth at 10 uM; assay type: functional; settings: read-out: Activity; procedure, shortened: as §1
# NCI-H460 = assay: Antiproliferative activity against human NCI-H460 cells assessed as cell growth at 10 uM; assay type: functional; settings: read-out: Activity; procedure, shortened: as §1
# SF-295 = assay: Antiproliferative activity against human SF295 cells assessed as cell growth at 10 uM; assay type: functional; settings: read-out: Activity; procedure, shortened: as §1
# MCF7 = assay: Antiproliferative activity against human MCF7 cells assessed as cell growth at 10 uM; assay type: functional; settings: read-out: Activity; procedure, shortened: as §1
# PC-3 = assay: Antiproliferative activity against human PC3 cells assessed as cell growth at 10 uM; assay type: functional; settings: read-out: Activity; procedure, shortened: as §1
# SNB-19 = assay: Antiproliferative activity against human SNB19 cells assessed as cell growth at 10 uM; assay type: functional; settings: read-out: Activity; procedure, shortened: as §1
# U-251 = assay: Antiproliferative activity against human U251 cells assessed as cell growth at 10 uM; assay type: functional; settings: read-out: Activity; procedure, shortened: as §3
# HT-29 = assay: Antiproliferative activity against human HT-29 cells assessed as cell growth at 10 uM; assay type: functional; settings: read-out: Activity; procedure, shortened: as §1
# SW-620 = assay: Antiproliferative activity against human SW620 cells assessed as cell growth at 10 uM; assay type: functional; settings: read-out: Activity; procedure, shortened: as §3
# HCC 2998 = assay: Antiproliferative activity against human HCC2998 cells assessed as cell growth at 10 uM; assay type: functional; settings: read-out: Activity; procedure, shortened: as §1
# UO-31 = assay: Antiproliferative activity against human UO31 cells assessed as cell growth at 10 uM; assay type: functional; settings: read-out: Activity; procedure, shortened: as §3
# CCRF-CEM = assay: Antiproliferative activity against human CCRF-CEM cells assessed as cell growth at 10 uM; assay type: functional; settings: read-out: Activity; procedure, shortened: as §1
# [6] = Cytotoxicity against human H1299 cells at 10 uM after 48 hrs by MTT assay; assay type: functional; settings: NCI-H1299, 48 h; procedure, shortened: as §2
# SK-OV-3 = assay: Antiproliferative activity against human SKOV3 cells assessed as cell growth at 10 uM; assay type: functional; settings: read-out: Activity; procedure, shortened: as §1
# NCI-H23 = assay: Antiproliferative activity against human NCI-H23 cells assessed as cell growth at 10 uM; assay type: functional; settings: read-out: Activity; procedure, shortened: as §1
# [7] = molecular target: Telomerase reverse transcriptase (Homo sapiens) (UniProt O14746); assay: Inhibition of TERT in human H1299 cells assessed as residual transcriptional activity at 10 uM after 24 hrs by SEAP reporter gene assay; values are per cent of control
# SF-539 = assay: Antiproliferative activity against human SF539 cells assessed as cell growth at 10 uM; assay type: functional; settings: read-out: Activity; procedure, shortened: as §1
# SK-MEL-2 = assay: Antiproliferative activity against human SK-MEL-2 cells assessed as cell growth at 10 uM; assay type: functional; settings: read-out: Activity; procedure, shortened: as §1
# NCI-H226 = assay: Antiproliferative activity against human NCI-H226 cells assessed as cell growth at 10 uM; assay type: functional; settings: read-out: Activity; procedure, shortened: as §1
# NCI-H322M = assay: Antiproliferative activity against human NCI-H322M cells assessed as cell growth at 10 uM; assay type: functional; settings: read-out: Activity; procedure, shortened: as §1
# DU-145 = assay: Antiproliferative activity against human DU145 cells assessed as cell growth at 10 uM; assay type: functional; settings: read-out: Activity; procedure, shortened: as §1
# MDA-MB-435 = assay: Antiproliferative activity against human MDA-MB-435 cells assessed as cell growth at 10 uM; assay type: functional; settings: read-out: Activity; procedure, shortened: as §1
structure (smiles),measurement,setting,value
COc1cc(-c2nc3ccc4c(c3[nH]2)C(=O)c2ccccc2C4=O)ccc1O,growth at 10 µM,[1],167%
same,growth at 10 µM,HOP-92,120%
same,viability at 1 µM,[2],71%
same,growth at 10 µM,TK-10,174%
same,growth at 10 µM,K562,95.5%
same,growth at 10 µM,MDA-MB-231,87.9%
same,residual activity,[3],8%
same,growth at 10 µM,OVCAR-4,83%
same,growth at 10 µM,SK-MEL-28,132%
same,growth at 10 µM,SNB-75,86%
same,growth at 10 µM,EKVX,89.1%
same,residual activity,[4],85%
same,growth at 10 µM,NCI/ADR-RES,103%
same,growth at 10 µM,MOLT-4,96.4%
same,growth at 10 µM,COLO 205,101%
same,growth at 10 µM,HOP-62,116%
same,growth at 10 µM,M14,114%
same,growth at 10 µM,OVCAR-5,97.1%
same,growth at 10 µM,KM12,113%
same,growth at 10 µM,HCT-15,103%
same,inhibition,[5],inactive
same,growth at 10 µM,786-0,109%
same,growth at 10 µM,UACC-62,92.2%
same,growth at 10 µM,OVCAR-3,125%
same,growth at 10 µM,NCI-H460,90.1%
same,growth at 10 µM,SF-295,127%
same,growth at 10 µM,MCF7,57.5%
same,growth at 10 µM,PC-3,88.1%
same,growth at 10 µM,SNB-19,97.4%
same,growth at 10 µM,U-251,103%
same,growth at 10 µM,HT-29,101%
same,growth at 10 µM,SW-620,102%
same,growth at 10 µM,HCC 2998,103%
same,growth at 10 µM,UO-31,80.7%
same,growth at 10 µM,CCRF-CEM,94.7%
same,viability at 10 µM,[6],70%
same,growth at 10 µM,SK-OV-3,113%
same,growth at 10 µM,NCI-H23,103%
same,residual activity,[7],50%
same,growth at 10 µM,SF-539,102%
same,growth at 10 µM,SK-MEL-2,82.2%
same,growth at 10 µM,NCI-H226,100%
same,growth at 10 µM,NCI-H322M,107%
same,growth at 10 µM,DU-145,88.1%
same,growth at 10 µM,MDA-MB-435,103%
O=C1c2ccccc2C(=O)c2c1ccc1nc(-c3ccc4c(c3)OCO4)[nH]c21,growth at 10 µM,[1],106%
same,growth at 10 µM,HOP-92,65.3%
same,viability at 1 µM,[2],79%
same,growth at 10 µM,K562,80.6%
same,growth at 10 µM,MDA-MB-231,107%
same,residual activity,[3],34%
same,growth at 10 µM,OVCAR-4,101%
same,growth at 10 µM,SK-MEL-28,116%
same,growth at 10 µM,SNB-75,102%
same,growth at 10 µM,EKVX,94.2%
same,residual activity,[4],61%
same,growth at 10 µM,NCI/ADR-RES,105%
same,growth at 10 µM,MOLT-4,105%
same,growth at 10 µM,COLO 205,126%
same,growth at 10 µM,HOP-62,114%
same,growth at 10 µM,M14,120%
same,growth at 10 µM,OVCAR-5,111%
same,growth at 10 µM,KM12,97.8%
same,growth at 10 µM,HCT-15,106%
same,inhibition,[5],inactive
same,growth at 10 µM,786-0,107%
same,growth at 10 µM,UACC-62,98.1%
same,growth at 10 µM,OVCAR-3,107%
same,growth at 10 µM,NCI-H460,109%
same,growth at 10 µM,SF-295,115%
same,growth at 10 µM,MCF7,46.5%
same,growth at 10 µM,PC-3,107%
same,growth at 10 µM,SNB-19,121%
same,growth at 10 µM,U-251,111%
same,growth at 10 µM,HT-29,95.8%
same,growth at 10 µM,SW-620,91.9%
same,growth at 10 µM,HCC 2998,85.7%
same,growth at 10 µM,UO-31,73.4%
same,growth at 10 µM,CCRF-CEM,99.6%
same,viability at 10 µM,[6],67%
same,growth at 10 µM,SK-OV-3,139%
same,growth at 10 µM,NCI-H23,94.3%
same,residual activity,[7],61%
same,growth at 10 µM,SF-539,108%
same,growth at 10 µM,SK-MEL-2,41.5%
same,growth at 10 µM,NCI-H226,97%
same,growth at 10 µM,NCI-H322M,150%
same,growth at 10 µM,DU-145,107%
same,growth at 10 µM,MDA-MB-435,110%
